# Test results published in ChEMBL document CHEMBL3272018, “Synthesis of aziridinylallylaminophosphine oxides and sulfides as potential adjuvant cancer chemotherapeutic agents” (J Med Chem, 1976).
# Activity calls are given as the source filed them. The rule behind the calls is not given here.
# What was measured:
# [1] = system: W256; assay: Antitumor activity against rat Walker 256 cells intramuscularly allografted in rat assessed as tumor growth inhibition at 1.56 mg/kg, qd administered for 5 days relative to control; format: functional; conditions: W256, im, 120 h, route intramuscular, read-out: TGI
# How it was run: (§1)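 Dosed once daily for 5 days. Response is tumor progression in treated (T) versus untreated control (C) animals, expressed as T/C percentage. Host weight change is reported as the average net weight change of the test group minus that of the controls, in grams.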
# [2] = Toxicity in rat allografted with rat Walker 256 cells intramuscularly; format: organism-based
# [3] = system: L1210; assay: In vivo antitumor activity against mouse L1210 cells in prognostic scoring system assessed as survival rate at 3 mg/kg, qd administered for 9 days; format: functional, organism-based; parameters: dose 3 mg/kg
# How it was run: (§2)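 L1210 leukaemia in mice, run as an ascites tumour system. Injections were once daily for 9 or 15 days, or as a single dose. Response is the increase in survival time, given as T/C %, treated over untreated controls; a larger value means more activity. Weight change is the treated-group mean minus the control-group mean, in grams.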
# [4] = system: W256; assay: Antitumor activity against rat Walker 256 cells intramuscularly allografted in rat assessed as tumor growth inhibition; format: functional; conditions: W256, im; how it was run: as §1
# [5] = system: L1210; assay: In vivo antitumor activity against mouse L1210 cells in prognostic scoring system assessed as tumor growth inhibition at 3 mg/kg, qd administered for 9 days relative to control; format: functional; conditions: L1210, 216 h, read-out: TGI
# [6] = system: L1210; assay: In vivo antitumor activity against mouse L1210 cells in prognostic scoring system assessed as survival rate at 1 mg/kg, qd administered for 9 days; format: functional, organism-based; parameters: dose 1 mg/kg; how it was run: as §2
# [7] = system: W256; assay: Antitumor activity against rat Walker 256 cells intramuscularly allografted in rat assessed as tumor growth inhibition at 6.25 mg/kg, qd administered for 5 days relative to control; format: functional; conditions: W256, im, 120 h, route intramuscular, read-out: TGI
# How it was run: (§3)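 Walker 256 carcinoma grown as a solid tumour in rats, with one injection daily for 5 days. Response is given as T/C %, the treated-group measure over the untreated-control tumour measure; a smaller value means more activity. Host toxicity is the mean net weight change of treated minus control animals, in grams.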
# [8] = system: L1210; assay: In vivo antitumor activity against mouse L1210 cells in prognostic scoring system assessed as survival rate at 1.8 mg/kg, qd administered for 9 days; format: functional, organism-based; parameters: dose 1.8 mg/kg; how it was run: as §2
# [9] = system: W256; assay: Antitumor activity against rat Walker 256 cells intramuscularly allografted in rat assessed as survival rate at 0.78 mg/kg, qd administered for 5 days; format: functional, organism-based; parameters: dose 0.78 mg/kg
# How it was run: (§4)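 Rats bearing Walker 256 carcinoma as a solid tumor; lines 1-8 use a cytoxan-resistant Walker 256 subline. Dosed once daily for 5 days. Treated (T) and untreated control (C) groups are compared, and the response is given as T/C percentage, reflecting increase in survival time. Host weight change is the average weight change of the test group minus that of the controls, in grams.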
# [10] = system: W256; assay: Antitumor activity against rat Walker 256 cells intramuscularly allografted in rat assessed as survival rate at 3.12 mg/kg, qd administered for 5 days; format: functional, organism-based; parameters: dose 3.12 mg/kg; how it was run: as §4
# [11] = system: Rattus norvegicus; assay: Toxicity in rat allografted with rat Walker 256 cells intramuscularly assessed as change in body weight at 6.25 mg/kg, qd administered for 5 days; format: organism-based; parameters: dose 6.25 mg/kg, route intramuscular; conditions: in vivo, im, 120 h
# How it was run: (§5)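 Walker 256 carcinoma solid-tumour system in rats (parent line, or the line resistant to cytoxan). Dosing was one injection per day for 5 days. Toxicity was taken as the average net body-weight change of the treated group minus the average net weight change of the untreated tumour-bearing controls, in grams.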
# [12] = system: Rattus norvegicus; assay: Toxicity in rat allografted with rat Walker 256 cells intramuscularly assessed as change in body weight at 3.12 mg/kg, qd administered for 5 days; format: organism-based; parameters: dose 3.12 mg/kg, route intramuscular; conditions: in vivo, im, 120 h; how it was run: as §5
# [13] = system: L1210; assay: In vivo antitumor activity against mouse L1210 cells in prognostic scoring system assessed as survival rate at 5 mg/kg, qd administered for 9 days; format: functional, organism-based; parameters: dose 5 mg/kg; how it was run: as §2
# [14] = system: Rattus norvegicus; assay: Toxicity in rat allografted with rat Walker 256 cells intramuscularly assessed as change in body weight at 0.78 mg/kg, qd administered for 5 days; format: organism-based; parameters: dose 0.78 mg/kg, route intramuscular; conditions: in vivo, im, 120 h; how it was run: as §5
# [15] = system: W256; assay: Antitumor activity against rat Walker 256 cells intramuscularly allografted in rat assessed as tumor growth inhibition at 0.78 mg/kg, qd administered for 5 days relative to control; format: functional; conditions: W256, im, 120 h, route intramuscular, read-out: TGI; how it was run: as §1
# [16] = system: W256; assay: Antitumor activity against rat Walker 256 cells intramuscularly allografted in rat assessed as survival rate at 1.56 mg/kg, qd administered for 5 days; format: functional, organism-based; parameters: dose 1.56 mg/kg; how it was run: as §4
# [17] = Therapeutic index, ratio of LD50 for rat allografted with rat Walker 256 cells to ED10 for antitumor activity against rat Walker 256 cells intramuscularly allografted in rat; format: cell-based; conditions: read-out: TI
# How it was run: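 Therapeutic index is LD50/ED10 in the Walker 256 solid tumour system. ED10 is the dose giving a 10% tumour weight reduction, with values extrapolated from dose-response data.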
# [18] = system: Musca domestica; assay: Toxicity in male house fly assessed as lowest dose required to cause complete sterility administered in food; format: organism-based; conditions: in vivo, po
# [19] = system: W256; assay: Antitumor activity against rat Walker 256 cells intramuscularly allografted in rat assessed as tumor growth inhibition at 3.12 mg/kg, qd administered for 5 days relative to control; format: functional; conditions: W256, im, 120 h, route intramuscular, read-out: TGI; how it was run: as §3
# [20] = system: Musca domestica; assay: Toxicity in male house fly assessed as lowest dose required to cause complete sterility administered in sugar; format: organism-based; conditions: in vivo, po
# [21] = system: W256; assay: Antitumor activity against rat Walker 256 cells intramuscularly allografted in rat assessed as survival rate at 6.25 mg/kg, qd administered for 5 days; format: functional, organism-based; parameters: dose 6.25 mg/kg; how it was run: as §4
# [22] = system: Rattus norvegicus; assay: Toxicity in rat allografted with rat Walker 256 cells intramuscularly assessed as change in body weight at 1.56 mg/kg, qd administered for 5 days; format: organism-based; parameters: dose 1.56 mg/kg, route intramuscular; conditions: in vivo, im, 120 h; how it was run: as §5
compound,measurement,setting,value
C=CCN(CC=C)P(=O)(N1CC1C)N1CC1C (configuration not stated),inhibition in vivo at 1.56 mg/kg,[1],5%
same,LD50,[2],22 mg/kg
same,Activity,[3],Active
same,ED10,[4],3.5 mg/kg
same,inhibition in vivo at 3 mg/kg,[5],172%
same,Activity,[6],Active
same,inhibition in vivo at 6.25 mg/kg,[7],3%
same,Activity,[8],Active
same,Activity,[9],Active
same,Activity,[10],Active
same,Activity,[11],-28 g
same,Activity,[12],-15 g
same,Activity,[13],Active
same,Activity,[14],-8 g
same,inhibition in vivo at 0.78 mg/kg,[15],24%
same,Activity,[16],Active
same,selectivity ratio,[17],9
same,Activity,[18],0.25%
same,inhibition in vivo at 3.12 mg/kg,[19],0%
same,Activity,[20],0.5%
same,Activity,[21],Active
same,Activity,[22],-22 g
